From ChEMBL document CHEMBL4339197, “Discovery of Imidazo[1,2-a]pyrazines and Pyrazolo[1,5-c]pyrimidines as TARP γ-8 Selective AMPAR Negative Modulators” (ACS Med Chem Lett, 2019)
Converted amounts (≈) assume the structure as drawn. One block for each molecule: values may come before it. The source made the active and inactive calls. The rule behind the calls is not given here.

What was measured:
[1] = molecular target: GRIA1/CACNG8 (Homo sapiens); assay: Negative allosteric modulation of recombinant human GluA1 flop isoform/TARPgamma8 expressed in HEK293 cells assessed as inhibition of glutamate-induced calcium flux at 100 uM by calcium 5/6 dye based FLIPR assay
GRIA1/CACNG2 [2] = molecular target: T1, GRIA1/CACNG2 (Homo sapiens, UniProt P42261+Q9Y698); assay: Negative allosteric modulation of recombinant human GluA1 flop isoform/TARPgamma2 expressed in HEK293 cells assessed as inhibition of glutamate-induced calcium flux by calcium 5/6 dye based FLIPR assay; assay type: cell-based
Procedure, shortened: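 FLIPR Ca2+ flux assay in HEK-293 cells transiently expressing human GluA1o co-transfected with γ-2; glutamate-induced response; reported as pIC50.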

GRIA1/CACNG8 = GRIA1/CACNG8 (Homo sapiens, UniProt P42261+Q8WXS5); assay: Negative allosteric modulation of recombinant human GluA1 flop isoform/TARPgamma8 expressed in HEK293 cells assessed as inhibition of glutamate-induced calcium flux by calcium 5/6 dye based FLIPR assay; assay type: cell-based
Procedure, shortened: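 FLIPR assay of glutamate-induced Ca2+ flux in HEK-293 cells expressing a human GluA1o-γ-8 fusion construct. At least three assays each run in triplicate; mean pIC50 with standard deviation.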

[3] = molecular target: T2, Voltage-dependent calcium channel gamma-2 subunit (Rattus norvegicus, UniProt Q71RJ2); assay: Negative allosteric modulation of TARPgamma2 in rat cerebellar purkinje neurons assessed as inhibition of glutamate-induced current at 10 uM at -60 mV holding potential measured at 5 secs interval for 50 to 60 secs by patch-clamp electrophysiology method
T2 sequence (Q71RJ2 whole entry): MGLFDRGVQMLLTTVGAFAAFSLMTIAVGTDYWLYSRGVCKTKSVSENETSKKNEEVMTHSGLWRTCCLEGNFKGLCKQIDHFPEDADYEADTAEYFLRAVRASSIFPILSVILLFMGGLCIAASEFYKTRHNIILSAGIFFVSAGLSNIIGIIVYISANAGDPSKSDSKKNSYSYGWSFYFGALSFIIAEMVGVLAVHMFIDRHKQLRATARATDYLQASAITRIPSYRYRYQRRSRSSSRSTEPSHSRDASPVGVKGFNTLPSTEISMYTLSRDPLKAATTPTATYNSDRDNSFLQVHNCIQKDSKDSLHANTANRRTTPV

[4] = molecular target: T3, Voltage-dependent calcium channel gamma-8 subunit (Rattus norvegicus) (UniProt Q8VHW5); assay: Negative allosteric modulation of TARPgamma8 in rat hippocampal neurons assessed as inhibition of glutamate-induced current at 10 uM at -60 mV holding potential by patch-clamp electrophysiology method
T3 sequence (whole entry): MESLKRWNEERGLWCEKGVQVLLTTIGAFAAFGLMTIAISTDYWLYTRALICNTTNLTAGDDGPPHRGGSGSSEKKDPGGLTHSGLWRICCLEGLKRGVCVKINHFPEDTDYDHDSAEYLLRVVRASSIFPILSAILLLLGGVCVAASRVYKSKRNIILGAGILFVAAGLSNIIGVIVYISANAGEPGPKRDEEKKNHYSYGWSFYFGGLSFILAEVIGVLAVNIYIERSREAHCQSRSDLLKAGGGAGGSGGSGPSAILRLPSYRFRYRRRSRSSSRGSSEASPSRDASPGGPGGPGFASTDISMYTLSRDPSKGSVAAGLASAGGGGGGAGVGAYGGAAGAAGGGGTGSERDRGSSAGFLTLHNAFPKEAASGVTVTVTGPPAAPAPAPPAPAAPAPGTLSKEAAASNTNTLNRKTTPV

GRIA1/CACNG2 [5] = molecular target: T1, GRIA1/CACNG2; assay: Negative allosteric modulation of recombinant human GluA1 flop isoform/TARPgamma2 expressed in HEK293 cells assessed as inhibition of glutamate-induced calcium flux at 100 uM by calcium 5/6 dye based FLIPR assay; assay type: cell-based; conditions: hek293, 100 µM
Procedure, shortened: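 Counterscreen of FLIPR Ca2+ flux in HEK-293 cells co-transfected with human GluA1o and γ-2, tested up to 100 µM.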

[6] = molecular target: T3, Voltage-dependent calcium channel gamma-8 subunit (Rattus norvegicus); assay: Negative allosteric modulation of TARPgamma8 in rat hippocampal neurons assessed as inhibition of glutamate-induced current at 10 uM at -60 mV holding potential measured at 5 secs interval for 50 to 60 secs by patch-clamp electrophysiology method relative to control
[7] = Efflux ratio of apparent permeability across basolateral to apical side over apical to basolateral side in MDCK-MDR1 cells at 5 uM measured after 60 mins by LC-MS/MS analysis; assay type: ADME, cell-based, Canis lupus familiaris; conditions: dog
Procedure, shortened: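 Bidirectional permeability; efflux reported as the ratio of B-to-A over A-to-B apparent permeability.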

[8] = Extraction ratio in human liver microsomes at 1 uM measured after 60 mins by LC-MS/MS analysis; assay type: ADME, Microsome; conditions: read-out: ERH
Procedure, shortened: (§1)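 Metabolic stability in human and rat liver microsomes at 1 µM compound; reported as extraction ratio.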

[9] = Extraction ratio in rat liver microsomes at 1 uM measured after 60 mins by LC-MS/MS analysis; assay type: ADME, Microsome; conditions: read-out: ERH
Procedure, shortened: as §1

[10] = Apparent permeability across apical to basolateral side in MDCK-MDR1 cells at 5 uM measured after 60 mins by LC-MS/MS analysis; assay type: ADME, cell-based, Canis lupus familiaris; conditions: dog
Mus musculus [11] = assay: Ex vivo receptor occupancy at TARPgamma8 in mouse assessed as reduction in [3H]JNJ-56022486 receptor labeling at 10 mg/kg, po measured after 1 hr by autoradiography; assay type: functional
Procedure, shortened: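 Mice given a single 10 mg/kg p.o. dose and sampled over time (n = 3 per time point, ±SEM). GluA/γ-8 receptor occupancy in hippocampus measured by ex vivo autoradiography with [3H]JNJ-56022486 radiotracer. Plasma and brain exposures also measured.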

Mus musculus [12] = assay: Ex vivo receptor occupancy at TARPgamma8 in po dosed mouse assessed as plasma concentration causing 50% reduction in [3H]JNJ-56022486 receptor labeling by autoradiography; assay type: functional, organism-based
Procedure, shortened: (§2)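 Occupancy measured by ex vivo autoradiography with [3H]JNJ-56022486. ED50 from a Hill fit of occupancy versus dose. Brain and plasma EC50 from fitting occupancy against exposure.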

Mus musculus [13] = assay: Anticonvulsant activity in albino CF1 mouse model of 60-Hz corneal stimulation induced kindling model assessed as decrease in seizure score at 5 mg/kg/day measured 1 hr post last dose; assay type: functional, organism-based
Procedure, shortened: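 Mouse corneal kindling model; once-daily oral dosing at 5 mg/kg/day for 5 days, seizure challenge 1 h after dosing. Rotarod test given immediately before challenge. Read-out is the fraction of animals protected (Racine score 3 or lower). N = 12-14 animals per cohort.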

Mus musculus [14] = assay: Anticonvulsant activity in po dosed albino CF1 mouse model of 60-Hz corneal stimulation induced kindling model assessed as decrease of seizure score treated for 1 hr prior to 60-Hz corneal stimulation and measured after 1 hr
Mus musculus [15] = assay: Ex vivo receptor occupancy at TARPgamma8 in po dosed mouse assessed as reduction in [3H]JNJ-56022486 receptor labeling by autoradiography; assay type: functional
Procedure, shortened: as §2

Cytochrome P450 2C9 = Cytochrome P450 2C9 (Homo sapiens, UniProt P11712); assay: Inhibition of CYP2C9 in human liver microsomes using diclofenac as substrate measured after 15 mins in presence of NADPH by LC-MS/MS analysis; assay type: ADME
Sequence of Cytochrome P450 2C9 (P11712 whole entry): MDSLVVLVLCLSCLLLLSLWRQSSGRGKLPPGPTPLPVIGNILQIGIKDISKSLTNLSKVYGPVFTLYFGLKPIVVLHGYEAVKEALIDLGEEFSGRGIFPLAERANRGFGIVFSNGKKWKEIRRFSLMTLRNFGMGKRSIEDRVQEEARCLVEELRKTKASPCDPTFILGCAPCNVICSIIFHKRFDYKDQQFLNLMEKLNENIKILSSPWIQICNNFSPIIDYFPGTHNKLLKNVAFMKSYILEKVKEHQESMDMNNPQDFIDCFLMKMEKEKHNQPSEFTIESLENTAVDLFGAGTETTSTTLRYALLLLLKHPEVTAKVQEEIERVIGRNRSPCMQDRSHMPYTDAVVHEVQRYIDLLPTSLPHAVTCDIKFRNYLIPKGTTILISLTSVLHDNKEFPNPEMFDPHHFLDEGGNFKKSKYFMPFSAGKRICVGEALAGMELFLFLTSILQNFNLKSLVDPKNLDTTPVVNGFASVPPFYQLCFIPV

T1 sequence (P42261 whole entry, canonical isoform): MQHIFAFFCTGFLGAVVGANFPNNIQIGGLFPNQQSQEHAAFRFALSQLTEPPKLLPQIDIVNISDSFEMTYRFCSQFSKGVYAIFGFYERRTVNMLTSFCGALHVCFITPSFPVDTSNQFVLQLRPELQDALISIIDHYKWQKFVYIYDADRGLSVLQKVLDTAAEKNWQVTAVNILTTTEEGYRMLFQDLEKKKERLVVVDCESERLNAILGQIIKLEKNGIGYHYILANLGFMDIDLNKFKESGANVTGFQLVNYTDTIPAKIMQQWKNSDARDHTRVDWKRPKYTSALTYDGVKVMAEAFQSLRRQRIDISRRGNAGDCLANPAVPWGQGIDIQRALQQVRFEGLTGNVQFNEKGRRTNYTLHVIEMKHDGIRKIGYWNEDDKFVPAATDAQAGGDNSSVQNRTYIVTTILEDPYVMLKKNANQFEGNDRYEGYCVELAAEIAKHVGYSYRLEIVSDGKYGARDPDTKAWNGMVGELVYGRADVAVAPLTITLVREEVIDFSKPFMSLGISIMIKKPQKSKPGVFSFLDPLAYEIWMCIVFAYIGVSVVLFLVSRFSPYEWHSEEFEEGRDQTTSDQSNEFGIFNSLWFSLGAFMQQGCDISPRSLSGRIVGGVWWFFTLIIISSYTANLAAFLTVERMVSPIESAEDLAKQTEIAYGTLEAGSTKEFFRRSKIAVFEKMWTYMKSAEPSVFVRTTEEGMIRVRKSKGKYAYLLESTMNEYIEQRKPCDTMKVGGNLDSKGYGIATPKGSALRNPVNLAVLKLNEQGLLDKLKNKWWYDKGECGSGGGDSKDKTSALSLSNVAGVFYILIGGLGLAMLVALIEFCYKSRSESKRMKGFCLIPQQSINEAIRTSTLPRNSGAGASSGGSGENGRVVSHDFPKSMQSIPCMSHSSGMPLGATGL
T1 sequence (Q9Y698 whole entry, canonical isoform): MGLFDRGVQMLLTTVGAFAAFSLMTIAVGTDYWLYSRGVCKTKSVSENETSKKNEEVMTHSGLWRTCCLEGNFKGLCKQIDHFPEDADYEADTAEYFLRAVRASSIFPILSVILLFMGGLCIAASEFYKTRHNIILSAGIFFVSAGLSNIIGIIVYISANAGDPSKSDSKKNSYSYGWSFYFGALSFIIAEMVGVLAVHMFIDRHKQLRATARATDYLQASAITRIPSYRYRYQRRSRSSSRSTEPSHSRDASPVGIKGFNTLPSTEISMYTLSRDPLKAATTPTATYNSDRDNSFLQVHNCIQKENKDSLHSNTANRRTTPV
Sequence of GRIA1/CACNG8 (P42261 whole entry, the tested form may be a part, canonical isoform): as the sequence (P42261 whole entry, canonical isoform) above
Sequence of GRIA1/CACNG8 (Q8WXS5 whole entry, the tested form may be a part, canonical isoform): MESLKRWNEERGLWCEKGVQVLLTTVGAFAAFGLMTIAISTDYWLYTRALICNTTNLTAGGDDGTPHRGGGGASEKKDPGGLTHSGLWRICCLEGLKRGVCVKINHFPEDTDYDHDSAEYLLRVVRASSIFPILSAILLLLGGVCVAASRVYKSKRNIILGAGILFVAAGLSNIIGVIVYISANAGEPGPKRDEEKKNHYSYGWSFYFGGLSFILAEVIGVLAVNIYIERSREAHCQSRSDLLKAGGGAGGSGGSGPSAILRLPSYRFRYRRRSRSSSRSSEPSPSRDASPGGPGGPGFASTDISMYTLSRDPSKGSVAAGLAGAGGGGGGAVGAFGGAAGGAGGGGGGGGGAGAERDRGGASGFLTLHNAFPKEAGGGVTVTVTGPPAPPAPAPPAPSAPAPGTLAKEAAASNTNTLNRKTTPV

IC50 ([1]; read-out: pIC50 (converted)): 0.398 nM
Structure (SMILES): CC(=O)N1CCN(c2nccn3c(-c4ccc5c(c4)CC(=O)N5)c(-c4ccc(F)cc4)nc23)CC1

IC50 (GRIA1/CACNG2 [2]): > 10000 nM
IC50 (GRIA1/CACNG8): 126 nM
inhibition (INH) [3]: Not Active
inhibition [4]: Dose-dependent effect
inhibition (INH) (GRIA1/CACNG2 [5]): Not Active
inhibition [6]: 50%
Structure (SMILES): COCCn1cc(-c2c(-c3ccc(Cl)cc3)nc3c(N4CCOCC4)nccn23)cn1

IC50 ([1]; read-out: pIC50 (converted)): 0.398 nM
Structure (SMILES): O=C1Cc2cc(-c3c(-c4ccc(F)cc4)nc4c(N5CCC(O)CC5)nccn34)ccc2N1

IC50 ([1]; read-out: pIC50 (converted)): 501 nM
Structure (SMILES): COc1ccc(-c2c(-c3ccc(F)cc3)nc3c(N4CCOCC4)nccn23)cc1

IC50 ([1]; read-out: pIC50 (converted)): 63.1 nM
Structure (SMILES): Nc1ccc(-c2c(-c3ccc(F)cc3)nc3c(N4CCOCC4)nccn23)cc1

IC50 ([1]; read-out: pIC50 (converted)): 0.501 nM
Structure (SMILES): O=C1Cc2cc(-c3c(-c4ccc(F)cc4)nn4c(N5CCOCC5)nccc34)ccc2N1

efflux ratio at 1 h, 5 µM [7]: 34
hepatic extraction ratio at 1 h, 1 µM [8]: 0.6
hepatic extraction ratio at 1 h, 1 µM [9]: 0.5
IC50 ([1]; read-out: pIC50 (converted)): 0.251 nM
Papp A→B at 1 h, 5 µM [10]: 2.1 ×10⁻⁶ cm/s
Structure (SMILES): CC(=O)N1CCN(c2nccc3c(-c4ccc5c(c4)CC(=O)N5)c(-c4ccc(F)cc4)nn23)CC1

IC50 ([1]; read-out: pIC50 (converted)): 0.501 nM
Structure (SMILES): O=C1CN(c2nccn3c(-c4ccc5c(c4)CC(=O)N5)c(-c4ccc(F)cc4)nc23)CCN1

IC50 ([1]; read-out: pIC50 (converted)): > 10000 nM
Structure (SMILES): CC(=O)Nc1ccc(-c2c(-c3ccc(F)cc3)nc3c(N4CCOCC4)nccn23)cc1

EC50 (Mus musculus [12]): 0.362 µg/mL (≈ 0.816 µM)
Structure (SMILES): O=C1Cc2cc(-c3c(-c4ccc(F)cc4)nn4c(N5CCC(O)CC5)nccc34)ccc2N1
Occ (Mus musculus [11]): > 90%
Activity (Mus musculus [13]): Active
ED50 (Mus musculus [14]): 1.3 mg/kg
ED50 (Mus musculus [15]): 2.9 mg/kg

hepatic extraction ratio at 1 h, 1 µM [8]: 0.6
hepatic extraction ratio at 1 h, 1 µM [9]: 0.6
IC50 ([1]; read-out: pIC50 (converted)): 5.01 nM
Papp A→B at 1 h, 5 µM [10]: 1.2 ×10⁻⁶ cm/s
Structure (SMILES): O=C1Cc2cc(-c3c(-c4ccc(F)cc4)nn4c(N5CCC(F)CC5)nccc34)ccc2N1

IC50 ([1]; read-out: pIC50 (converted)): 12.6 nM
Structure (SMILES): Oc1ccc(-c2c(-c3ccc(F)cc3)nc3c(N4CCOCC4)nccn23)cc1

IC50 ([1]; read-out: pIC50 (converted)): 5.01 nM
Structure (SMILES): O=C1CN(c2nccc3c(-c4ccc5c(c4)CC(=O)N5)c(-c4ccc(F)cc4)nn23)CCN1

IC50 ([1]; read-out: IC50): 0.1 nM
Structure (SMILES): O=C1Cc2cc(-c3c(-c4ccc(F)cc4)nc4c(N5CCC(F)CC5)nccn34)ccc2N1

IC50 (Cytochrome P450 2C9): 500 nM
IC50 ([1]; read-out: pIC50 (converted)): 0.631 nM
Structure (SMILES): Fc1ccc(-c2nc3c(N4CCOCC4)nccn3c2-c2ccc3[nH]ncc3c2)cc1

IC50 ([1]; read-out: pIC50 (converted)): 10 nM
Structure (SMILES): Oc1ccc(-c2c(-c3ccc(Cl)cc3)nc3c(N4CCOCC4)nccn23)cc1

IC50 (GRIA1/CACNG2 [2]): 1260 nM
IC50 (GRIA1/CACNG8): 200 nM
Structure (SMILES): Oc1ccc(-n2c(-c3ccc(F)cc3)nc3ccccc32)cc1
